According to ChEMBL document CHEMBL1137196, “Non-peptide oxytocin agonists” (Bioorg Med Chem Lett, 2004):

Tests used:
[1] = molecular target: Vasopressin V2 receptor (Homo sapiens, UniProt P30518); test: Effective concentration for human Vasopressin V2 receptor
Procedure, shortened: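 293 cells in phenol red-free DMEM with penicillin and 10% foetal calf serum were dual-transfected with V2 receptor and CRE-luciferase constructs, then grown 24 h at 37°C/5% CO2 before and after plating. Compounds came from 10 mM DMSO stocks (0.1% DMSO final). Luciferase was measured after 5 h at 37°C. EC50 from a 4-parameter logistic fit; mean ± SD (n≥3), or mean ± range where n=2.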

[2] = molecular target: T1, Oxytocin receptor (Homo sapiens, UniProt P30559); test: Effective concentration for human Oxytocin receptor
T1 sequence (P30559 whole entry): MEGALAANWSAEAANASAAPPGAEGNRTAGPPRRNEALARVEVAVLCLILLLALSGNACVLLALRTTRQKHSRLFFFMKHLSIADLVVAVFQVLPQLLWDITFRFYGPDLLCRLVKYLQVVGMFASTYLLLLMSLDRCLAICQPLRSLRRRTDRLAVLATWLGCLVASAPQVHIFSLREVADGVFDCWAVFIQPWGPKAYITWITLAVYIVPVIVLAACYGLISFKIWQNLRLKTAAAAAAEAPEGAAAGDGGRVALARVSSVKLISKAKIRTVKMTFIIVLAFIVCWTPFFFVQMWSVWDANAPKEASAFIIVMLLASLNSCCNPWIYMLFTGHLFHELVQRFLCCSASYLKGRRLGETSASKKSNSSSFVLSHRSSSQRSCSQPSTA
Procedure, shortened: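 CHO cells kept in phenol red-free DMEM with penicillin and 10% foetal calf serum, dual-transfected with human OT receptor and NFAT-luciferase constructs, then grown 24 h at 37°C/5% CO2 before and after plating. Compounds were diluted from 10 mM DMSO stocks (0.1% DMSO final). Luciferase was read after 5 h at 37°C. EC50 came from a 4-parameter logistic fit; mean ± SD (n≥3), or mean ± range where n=2.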

[3] = molecular target: Oxytocin receptor (Homo sapiens) (UniProt P30559); test: Agonist activity against Oxytocin receptor relative to oxytocin at 3 uM

Chain of Vasopressin V2 receptor (P30518 whole entry): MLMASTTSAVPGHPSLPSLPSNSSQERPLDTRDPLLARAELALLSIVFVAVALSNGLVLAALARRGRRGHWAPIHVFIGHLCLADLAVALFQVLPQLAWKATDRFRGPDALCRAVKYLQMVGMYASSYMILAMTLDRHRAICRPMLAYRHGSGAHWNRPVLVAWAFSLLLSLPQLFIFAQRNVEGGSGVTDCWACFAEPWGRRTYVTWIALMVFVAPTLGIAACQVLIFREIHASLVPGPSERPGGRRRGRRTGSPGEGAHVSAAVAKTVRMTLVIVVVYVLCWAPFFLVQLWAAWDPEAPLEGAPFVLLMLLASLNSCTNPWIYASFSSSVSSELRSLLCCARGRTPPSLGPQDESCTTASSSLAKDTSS

EC50 [1] [nM]	EC50 [2] [nM]	Relativity [3] [%]	Compound
1300	2800		CO[C@@H]1C[C@@H](C(=O)N2CCCN(C)CC2)N(C(=O)NCc2ccc(C(=O)N3CCCCc4sccc43)cc2Cl)C1
850	33		Cc1cc(C(=O)N2Cc3cnn(C)c3Nc3ccccc32)ccc1CNC(=O)N1CCC[C@H]1C(=S)N1CCCN(C)CC1
570	1500		CO[C@@H]1C[C@@H](C(=O)NCCc2ccccn2)N(C(=O)NCc2ccc(C(=O)N3CCCCc4sccc43)cc2Cl)C1
1200	2200		CO[C@@H]1C[C@@H](C(=O)N2CCC(N3CCCCC3)CC2)N(C(=O)NCc2ccc(C(=O)N3CCCCc4sccc43)cc2Cl)C1
230	430		CO[C@@H]1C[C@@H](C(=S)N2CCCN(C)CC2)N(C(=O)NCc2ccc(C(=O)N3CCCCc4sccc43)cc2Cl)C1
1800	810		CN1CCCN(C(=S)[C@@H]2CCCN2C(=O)NCc2ccc(C(=O)N3CCCCc4sccc43)cc2Cl)CC1
200	470		CO[C@@H]1C[C@@H](C(=S)NCCc2ccccn2)N(C(=O)NCc2ccc(C(=O)N3CCCCc4sccc43)cc2Cl)C1
890	640		Cc1cc(C(=O)N2CCCCc3sccc32)ccc1CNC(=O)N1CCC[C@H]1C(=S)N1CCCN(C)CC1
		33	Cc1cc(C(=O)N2CCCCc3ccccc32)ccc1CNC(=O)NCC(=O)N(C)C
		< 10	Cc1ccn(-c2ccc(C(=O)N3Cc4cccn4Cc4ccccc43)c(Cl)c2)n1
1100	2300		CO[C@@H]1C[C@@H](C(=O)N2CCC(N3CCCC3)CC2)N(C(=O)NCc2ccc(C(=O)N3CCCCc4sccc43)cc2Cl)C1
100	480		CO[C@@H]1C[C@@H](C(=S)N2CCC(N3CCCC3)CC2)N(C(=O)NCc2ccc(C(=O)N3CCCCc4sccc43)cc2Cl)C1
		< 10	CC(C)NC(=O)C[C@H]1CCCN(C(=O)c2ccc(N3CCCC3)cc2Cl)c2ccccc21
1800	> 10000		CO[C@@H]1C[C@@H](C(=O)NCCN(C)C)N(C(=O)NCc2ccc(C(=O)N3CCCCc4sccc43)cc2Cl)C1
